Source: ChEMBL document CHEMBL1143195, “Novel sulfonanilide analogs decrease aromatase activity in breast cancer cells: synthesis, biological evaluation, and ligand-based pharmacophore identification” (J Med Chem, 2008)
Activity calls are given as the source filed them. The calls are words filed in the database; no cut-off is given here.

What was measured:
[1] = target: T1, Aromatase (Homo sapiens, UniProt P11511); assay: Inhibition of aromatase in human SKBR3 cells by tritiated water release assay; format: cell-based; settings: sk-br-3
T1 sequence (P11511 whole entry): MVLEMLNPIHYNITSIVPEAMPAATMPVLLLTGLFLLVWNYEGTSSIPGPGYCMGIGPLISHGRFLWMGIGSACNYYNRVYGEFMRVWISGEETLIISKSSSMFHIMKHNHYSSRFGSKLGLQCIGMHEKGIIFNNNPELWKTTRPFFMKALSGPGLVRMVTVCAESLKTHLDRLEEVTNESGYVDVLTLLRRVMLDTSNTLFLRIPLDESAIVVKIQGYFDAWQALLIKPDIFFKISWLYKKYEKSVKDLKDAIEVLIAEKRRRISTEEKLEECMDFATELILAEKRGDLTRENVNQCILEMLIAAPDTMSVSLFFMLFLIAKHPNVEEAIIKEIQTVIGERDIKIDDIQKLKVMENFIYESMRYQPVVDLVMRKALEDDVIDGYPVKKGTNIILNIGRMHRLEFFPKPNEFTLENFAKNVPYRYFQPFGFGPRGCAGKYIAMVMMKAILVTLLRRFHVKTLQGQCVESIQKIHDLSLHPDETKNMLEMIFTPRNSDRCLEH
Outline: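 Subconfluent SK-BR-3 cells were switched to defined DMEM/F12 (human albumin, transferrin, insulin) and treated 24 h at five concentrations in triplicate (0.1% DMSO vehicle). They were then incubated 3 h with 100 nM [1β-3H]-androstenedione. TCA-precipitated medium was chloroform-extracted and charcoal-treated, and 3H2O counted as pmol/h/10^6 cells, normalized by DNA assay. IC50 was taken from sigmoidal dose–response fits.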

[2] = tested on: SK-BR-3; assay: Cytotoxicity against human SKBR3 cells by diphenylamine DNA assay; format: functional, cell-based

SMILES	IC50 [1]	Activity [2]
CCCCCCCCCOc1cc([N+](=O)[O-])ccc1N(C)S(C)(=O)=O	3.96 µM	–
CS(=O)(=O)Nc1ccc([N+](=O)[O-])cc1OCCc1ccccc1	0.23 µM	–
CCCCCCCCCOc1cc([N+](=O)[O-])ccc1NS(C)(=O)=O	0.91 µM	–
CN(c1ccc([N+](=O)[O-])cc1OCc1ccc(Br)cc1)S(C)(=O)=O	0.33 µM	–
CN(c1ccc([N+](=O)[O-])cc1OCc1ccccc1)S(C)(=O)=O	0.81 µM	–
CS(=O)(=O)Nc1ccc([N+](=O)[O-])cc1OC1CCCCC1 [NS-398]	0.68 µM	–
CN(c1ccc([N+](=O)[O-])cc1OC1CCCC1)S(C)(=O)=O	0.44 µM	–
O=C(Nc1ccc([N+](=O)[O-])cc1OCc1ccccc1)C1CCCCC1	> 25 µM	–
CS(=O)(=O)Nc1ccc([N+](=O)[O-])cc1OCc1ccc([N+](=O)[O-])cc1	0.4 µM	–
CS(=O)(=O)Nc1ccc([N+](=O)[O-])cc1OCc1ccc(Cl)cc1	0.29 µM	–
O=C(Nc1ccc([N+](=O)[O-])cc1OCc1ccccc1)c1ccc([N+](=O)[O-])cc1	> 25 µM	–
O=C(Nc1ccc([N+](=O)[O-])cc1OCc1ccccc1)c1ccc(Cl)c([N+](=O)[O-])c1	> 25 µM	–
Cc1ccc(C)c(COc2cc([N+](=O)[O-])ccc2NS(C)(=O)=O)c1	0.37 µM	–
Cc1ccc(C)c(COc2cc([N+](=O)[O-])ccc2N(C)S(C)(=O)=O)c1	–	Active
CS(=O)(=O)Nc1ccc([N+](=O)[O-])cc1OCc1ccc(F)cc1	0.58 µM	–
CN(c1ccc([N+](=O)[O-])cc1OCc1cccc2ccccc12)S(C)(=O)=O	1.17 µM	–
COc1ccc(COc2cc([N+](=O)[O-])ccc2NS(C)(=O)=O)cc1	7.82 µM	–
CS(=O)(=O)Nc1ccc([N+](=O)[O-])cc1OCc1ccc2ccccc2c1	2.17 µM	–
CN(c1ccc(NC(=O)C2CCCCC2)cc1OCc1ccccc1)S(C)(=O)=O	0.25 µM	–
CC(C)c1ccc(COc2cc([N+](=O)[O-])ccc2N(C)S(C)(=O)=O)cc1	–	Active
CS(=O)(=O)Nc1ccc([N+](=O)[O-])cc1OCc1ccccc1-c1ccccc1	0.26 µM	–
CN(c1ccc(NC(=O)c2ccc(-c3ccccc3)cc2)cc1OCc1ccccc1)S(C)(=O)=O	0.12 µM	–

SMILES	IC50 [1]	Activity [2]
CCCOc1cc([N+](=O)[O-])ccc1N(C)S(C)(=O)=O	0.76 µM	–
O=C(Nc1ccc([N+](=O)[O-])cc1OCc1ccccc1)c1ccc(-c2ccccc2)cc1	> 25 µM	–
Cc1ccc(COc2cc([N+](=O)[O-])ccc2N(C)S(C)(=O)=O)cc1	2.33 µM	–
CN(c1ccc([N+](=O)[O-])cc1OC1CCCCC1)S(C)(=O)=O	0.47 µM	–
CN(c1ccc(NC(=O)c2ccc3ccccc3c2)cc1OCc1ccccc1)S(C)(=O)=O	1.07 µM	–
CCC(CC)Oc1cc([N+](=O)[O-])ccc1NS(C)(=O)=O	0.3 µM	–
N#Cc1ccc(C(=O)Nc2ccc([N+](=O)[O-])cc2OCc2ccccc2)cc1	> 25 µM	–
CN(c1ccc(NC(=O)c2ccccc2)cc1OCc1ccccc1)S(C)(=O)=O	1.77 µM	–
CN(c1ccc([N+](=O)[O-])cc1OCc1ccc(-c2ccccc2)cc1)S(C)(=O)=O	0.65 µM	–
CC(=O)Nc1ccc(N(C)S(C)(=O)=O)c(OCc2ccccc2)c1	16.7 µM	–
CN(c1ccc(N)cc1OCc1ccccc1)S(C)(=O)=O	1.1 µM	–
CCCCCCOc1cc([N+](=O)[O-])ccc1N(C)S(C)(=O)=O	4.49 µM	–
CS(=O)(=O)Nc1ccc([N+](=O)[O-])cc1OCc1cccc2ccccc12	5.74 µM	–
CN(c1ccc([N+](=O)[O-])cc1OCCc1ccccc1)S(C)(=O)=O	0.52 µM	–
CS(=O)(=O)Nc1ccc([N+](=O)[O-])cc1OCc1ccc(Br)cc1	5.85 µM	–
CN(c1ccc([N+](=O)[O-])cc1OCc1ccc2ccccc2c1)S(C)(=O)=O	2.68 µM	–
CC(C)c1ccc(COc2cc([N+](=O)[O-])ccc2NS(C)(=O)=O)cc1	7.45 µM	–
CS(=O)(=O)Nc1ccc([N+](=O)[O-])cc1OCc1ccccc1	2.14 µM	–
CC(C)Oc1cc([N+](=O)[O-])ccc1N(C)S(C)(=O)=O	2.81 µM	–
CS(=O)(=O)Nc1ccc([N+](=O)[O-])cc1OCC1CCCCC1	1.21 µM	–
CC(C)Oc1cc([N+](=O)[O-])ccc1NS(C)(=O)=O	5.87 µM	–
CN(c1ccc(NC(=O)c2ccc(Cl)c(Cl)c2)cc1OCc1ccccc1)S(C)(=O)=O	0.69 µM	–

SMILES	IC50 [1]	Activity [2]
CN(c1ccc([N+](=O)[O-])cc1OCc1ccc(F)cc1)S(C)(=O)=O	1.78 µM	–
CS(=O)(=O)Nc1ccc([N+](=O)[O-])cc1OCc1ccc(-c2ccccc2)cc1	0.85 µM	–
CN(c1ccc([N+](=O)[O-])cc1OCc1ccccc1-c1ccccc1)S(C)(=O)=O	0.33 µM	–
Cc1ccc(COc2cc([N+](=O)[O-])ccc2NS(C)(=O)=O)cc1	1.75 µM	–
O=C(Nc1ccc([N+](=O)[O-])cc1OCc1ccccc1)c1ccccc1	> 25 µM	–
CN(c1ccc([N+](=O)[O-])cc1OCc1ccc(Cl)cc1)S(C)(=O)=O	2.4 µM	–
CN(c1ccc(NC(=O)c2ccc(Cl)c([N+](=O)[O-])c2)cc1OCc1ccccc1)S(C)(=O)=O	0.69 µM	–
COc1ccc(COc2cc([N+](=O)[O-])ccc2N(C)S(C)(=O)=O)cc1	0.47 µM	–
CN(c1ccc(NC(=O)c2ccc(C#N)cc2)cc1OCc1ccccc1)S(C)(=O)=O	0.44 µM	–
O=C(Nc1ccc([N+](=O)[O-])cc1OCc1ccccc1)c1ccc2ccccc2c1	> 25 µM	–
Cc1ccc(S(=O)(=O)Nc2ccc([N+](=O)[O-])cc2OCc2ccccc2)cc1	17.4 µM	–
O=C(Nc1ccc([N+](=O)[O-])cc1OCc1ccccc1)c1cccc([N+](=O)[O-])c1	> 25 µM	–
CC(=O)Nc1ccc([N+](=O)[O-])cc1OCc1ccccc1	1.18 µM	–
CCCCCCOc1cc([N+](=O)[O-])ccc1NS(C)(=O)=O	2.67 µM	–
CN(c1ccc([N+](=O)[O-])cc1OCC1CCCCC1)S(C)(=O)=O	0.96 µM	–
CN(c1ccc([N+](=O)[O-])cc1OCc1ccc([N+](=O)[O-])cc1)S(C)(=O)=O	0.49 µM	–
O=[N+]([O-])c1ccc(S(=O)(=O)Nc2ccc([N+](=O)[O-])cc2OCc2ccccc2)cc1	2.17 µM	–
CS(=O)(=O)Nc1ccc([N+](=O)[O-])cc1OC1CCCC1	0.87 µM	–
CCC(CC)Oc1cc([N+](=O)[O-])ccc1N(C)S(C)(=O)=O	0.23 µM	–
CCCOc1cc([N+](=O)[O-])ccc1NS(C)(=O)=O	2.51 µM	–
O=C(Nc1ccc([N+](=O)[O-])cc1OCc1ccccc1)c1ccc(Cl)c(Cl)c1	> 25 µM	–
